Results: ChEMBL document CHEMBL1158394, “Diversity-oriented synthesis of furo[3,2-f]chromanes with antimycobacterial activity” (Eur J Med Chem, 2009)
Values after ≈ are worked out from the molar mass of the structure shown.

The molecules below were run on Mycobacterium tuberculosis variant bovis BCG (assay: Antimycobacterial activity against Mycobacterium bovis BCG Pasteur after 6 days by microdilution resazurin assay). Conditions: 144 h.
Type: functional
Procedure, shortened: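 Microdilution resazurin assay with M. bovis BCG inoculum grown in Dubos medium with 10% ADC. Drugs (DMSO stocks of 50 mg/mL) are twofold serially diluted in 96-well plates, with DMSO and isoniazid controls, then incubated at 37 °C. Resazurin (0.01% w/v) is added and incubation continues 24 h. MIC95 is the amount giving >95% growth inhibition, in µg/mL. Duplicate runs in two independent experiments.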
`Cc1c2c(c3cc(Cc4cccs4)oc3c1C)CCC(C)(C)O2` gave an MIC95 greater than 100 µg/mL.
In the case of `Cc1c2c(c3cc(Cc4ccc(Cl)cc4)oc3c1C)CCC(C)(C)O2`, the MIC95 is reported as greater than 100 µg/mL.
Molecule `CC(=O)OCc1cc2c3c(c(C)c(C)c2o1)OC(C)(C)CC3` has an MIC95 greater than 100 µg/mL.
In the case of `Cc1c2c(c3cc(-c4ccc(Cl)nc4)oc3c1C)CCC(C)(C)O2`, the MIC95 is reported as greater than 100 µg/mL.
For `CC1(C)CCc2c(ccc3oc(-c4ccncc4)c(CCCO)c23)O1`, the MIC95 was 12.5 µg/mL (≈ 37 µM).
For `Cc1c2c(c3cc(CCc4cccnc4)oc3c1C)CCC(C)(C)O2`, the MIC95 was 3.1 µg/mL (≈ 9.24 µM).
`Cc1c2c(c3cc(-c4ccc[n+]([O-])c4)oc3c1C)CCC(C)(C)O2` gave an MIC95 of 12.5 µg/mL (≈ 38.7 µM).
Work on `Cc1c2c(c3cc(-c4ccncc4)oc3c1C)CCC(C)(C)O2` yielded an MIC95 of 3.1 µg/mL (≈ 10.1 µM).
Work on `Cc1c2c(c3cc(-c4ccc(-c5nn[nH]n5)nc4)oc3c1C)CCC(C)(C)O2` yielded an MIC95 of 25 µg/mL (≈ 66.6 µM).
Work on `CC1(C)CCc2c(ccc3oc(-c4cccnc4)c(CCCO)c23)O1` yielded an MIC95 of 6.2 µg/mL (≈ 18.4 µM).
`Cc1c2c(c3cc(-c4cccs4)oc3c1C)CCC(C)(C)O2` was tested, and the MIC95 was greater than 100 µg/mL.
Molecule `COC(=N)c1ccc(-c2cc3c4c(c(C)c(C)c3o2)OC(C)(C)CC4)cn1` has an MIC95 of 6.2 µg/mL (≈ 17 µM).
In the case of `Cc1c(-c2ccncc2)oc2ccc3c(c12)C=CC(C)(C)O3`, the MIC95 is reported as 6.2 µg/mL (≈ 21.3 µM).
`CC1(C)C=Cc2c(ccc3oc(-c4ccncc4)cc23)O1` showed an MIC95 of 6.2 µg/mL (≈ 22.4 µM).
Work on `Cc1c2c(c3cc(-c4ccccn4)oc3c1C)CCC(C)(C)O2` yielded an MIC95 greater than 100 µg/mL.
`Cc1c2c(c3cc(-c4cccnc4)oc3c1C)CCC(C)(C)O2` was tested, and the MIC95 was 3.1 µg/mL (≈ 10.1 µM).
`Cc1c2c(c3cc(CCC(=O)N4CCOCC4)oc3c1C)CCC(C)(C)O2` gave an MIC95 greater than 100 µg/mL.
With `NNC(=O)c1ccncc1` [ISONIAZID] the MIC95 was 0.4 µg/mL (≈ 2.92 µM).
`Cc1c2c(c3cc(/C=C/c4cccnc4)oc3c1C)CCC(C)(C)O2` showed an MIC95 of 6.2 µg/mL (≈ 18.6 µM).
With `Cc1c2c(c3cc(Cc4cccnc4)oc3c1C)CCC(C)(C)O2` the MIC95 was 6.2 µg/mL (≈ 19.3 µM).
Molecule `Cc1c2c(c3cc(-c4cnccn4)oc3c1C)CCC(C)(C)O2` has an MIC95 of 25 µg/mL (≈ 81.1 µM).
`Cc1c2c(c3cc(-c4ccc(NCCCN(C)C)nc4)oc3c1C)CCC(C)(C)O2` gave an MIC95 of 6.2 µg/mL (≈ 15.2 µM).
